# Experimental data as given in PubChem BioAssay AID463104 (Sanford-Burnham Center for Chemical Genomics, 2010).
# The campaign covered roughly 330,000 compounds. About 1,100 (0.33%) were called active. This excerpt belongs to a sample that is enriched for actives. A number with no mark means an inactive call.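 The calls were made as follows: active = versus positive control, 20 µM dose yields 30% or more activation; inactive = the rest.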
# Test: IRE1-XBP1 pathway stimulators – cell-based, CHO-XBP1 luciferase reporter, luminescence, uHTS, primary screen (AID 463104);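 also: 100% = tunicamycin at 10 µg/mL and 0% = DMSO only wells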
# Details: IRE1-XBP1 UPR activation, at 20 µM, active compounds read high, percent of tunicamycin response, DMSO as zero
# Method in brief: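 Material: CHO-XBP1 cells stably carrying IRE1-XBP1-driven luciferase reporter / Amount: 1000 cells per well / Compound: 20 µM, 1% DMSO / Times: 6 h treatment, 37 °C / Detection: luciferase luminescence / Measure: % activation of reporter signal versus tunicamycin and DMSO controls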
row,Compound,activation
1,O=C(NCC1(N2CCCCC2)CCCCC1)c1ccc(NS(=O)(=O)c2ccc(F)cc2)cc1,0.16%
2,COc1cc(NC(=O)c2cncc(-c3ccc(C#N)cc3)c2)cc(C(=O)Nc2cccc(C(F)(F)F)c2)c1,125% (active)
3,CCC1CCCCN1S(=O)(=O)Cc1ccccc1Cl (stereo not drawn),-1.25%
4,CSc1nc(-c2ccccc2)nc(C(Cl)Cl)n1,31.3% (active)
5,C=CC[C@@H](CC(=O)N[C@@H](CO)Cc1ccccc1)C(=O)N[C@H](COC(=O)[C@H](CC=C)CC(=O)OC(C)(C)C)Cc1ccccc1,32.4% (active)
6,c1ccc(-c2csc(N3CCc4ccccc4C3)n2)cc1,2.31%
7,CN(c1cccc(NC(=O)c2ccc(CN3CCc4ccccc4C3)cc2)c1)S(C)(=O)=O,-1.68%
8,COc1ccc(-c2cc(=O)oc3cc(OCC(=O)N(C)C4CCS(=O)(=O)C4)ccc23)cc1 (stereo not drawn),-1.57%
9,CN(C)c1ccc(NC(=O)c2ccncc2)c2ccccc12,-0.55%
10,OCCNc1nc(Nc2ccc(Cl)c(Cl)c2)nc2ccccc12,46.6% (active)
11,O=S(=O)(c1ccc(-c2ccno2)s1)N1CCCCC1,-1.02%
12,CC(=O)N1CC(C)c2scc(C)[n+]2-c2ccccc21 (stereo not drawn),-0.83%
13,CCc1nc(C)cn1S(=O)(=O)c1cc(OC)c(C)cc1C,-2.38%
14,COc1ccc(-c2nc3ccccc3n2CCC(C)C)cc1OC,-2.77%
15,Nc1nc(COC(=O)CCC(=O)c2ccc(Cl)cc2)nc(Nc2ccccc2)n1,1.72%
16,CN1C(=O)/C(=C/c2ccc(C(=O)NC3CCCC3)cc2)Oc2ccccc21,33.7% (active)
17,COc1ccccc1N=C(C)C1=C(O)COC1=O,0.65%
18,COC(=O)Cc1csc(Nc2c(C)n(C)n(-c3ccccc3)c2=O)n1,-0.87%
19,COC(=O)c1sccc1NC(=O)COc1ccc(Cl)cc1,-0.33%
20,CCN1N=C(c2ccccc2)CCC1=O,0.24%

row,Compound,activation
1,CCN(CC(=O)NCc1ccc(Cl)cc1)C(=O)CSc1ccccc1,-3.45%
2,Cc1cc2c(C)nc(N/N=C/c3ccccc3)nc2o1,4.19%
3,CC1(C)Cc2ccccc2-c2[nH]c(=S)[nH]c(=O)c21,-3.14%
4,Cc1cc(N2CCOCC2)nc2ccc(NC(=S)N3CCN(Cc4ccccc4)CC3)cc12,-2.17%
5,OC(CNCC1CCCO1)Cn1c2ccc(Br)cc2c2cc(Br)ccc21 (stereo not drawn),69.6% (active)
6,Cc1nc2c(ncn2-c2ccccc2)c(=O)n1NC(=O)CN1CCCC1,0.65%
7,Cc1cccc(NC(=O)CSC(N)=O)c1C,0.46%
8,CC12CN(NC(=O)c3ccc(Cl)cc3)C3(C#N)CC1CCC23C (stereo not drawn),-2.37%
9,Cc1ccc(NC(=O)COc2ccc(/C=C3/NC(=O)NC3=O)cc2)cc1,-3.85%
10,CCOc1ccc(NS(=O)(=O)c2ccc(C(=O)NCC(c3ccccc3OC)N3CCCC3)cc2)cc1 (stereo not drawn),-3.45%
11,CCOC(=O)/C=c1\s/c(=C\c2ccc(C#N)cc2)c(=O)n1CC(=O)Nc1cccc(C)c1C,217% (active)
12,Cc1c(Br)c([N+](=O)[O-])nn1C(C)C(=O)Nc1nccs1 (stereo not drawn),-1.86%
13,Nc1c(NCCc2ccccc2)c2ccccc2oc1=O,-1.1%
14,O=C(COC(=O)Cc1ccc(Br)cc1)Nc1c(F)c(F)c(F)c(F)c1F,0.94%
15,CCOC(=O)c1c(NC(=O)CCl)sc(C(=O)N(CC)CC)c1C,11.5%
16,CC1CCN(C(=O)COC(=O)c2cc(=O)[nH]c3ccccc23)CC1,-0.76%
17,CC(C)(C)OC(=O)C[C@@H]1C/C=C\C[C@@H](CC(=O)N[C@H](CO)Cc2ccccc2)C(=O)NC[C@@H](c2ccccc2)OC1=O,-1.85%
18,CCCc1ccc(OCc2ccc(C(=O)N/N=C/c3cccc([N+](=O)[O-])c3)o2)c(OC)c1,35.5% (active)
19,C=CCNc1nc(N)c([N+](=O)[O-])c(NC2CCCCC2)n1,32% (active)
20,COCCNC(=O)c1ccc2c(c1)ncn2-c1ccc(C)c(Cl)c1,-1.46%

row,Compound,activation
1,Cc1ccc(S(=O)(=O)N(CC(=O)N/N=C/c2ccc(F)cc2)c2cccc3cccnc23)cc1,44.4% (active)
2,Cc1ccc(S/C(=N\S(=O)(=O)c2ccc(Cl)cc2)c2ccccc2)cc1,43.5% (active)
3,CC1(C)Cc2ccccc2-c2nc(CN3CCOCC3)[nH]c(=O)c21,2.37%
4,Cc1ccc(-n2c(O)c(C=Nc3ccc(S(=O)(=O)Nc4ncccn4)cc3)c3ccccc3c2=O)cc1C,-1.86%
5,Cc1ccc(CN2CCN(/N=C/c3cccnc3)CC2)c(C)c1,1.33%
6,COc1cc(OC)c(C(=O)OC(C)C(=O)Nc2cc(C(F)(F)F)ccc2Cl)cc1OC (stereo not drawn),1.27%
7,COc1ccc(C(=O)OCC(=O)N2CC(=O)Nc3ccccc32)cc1Br,0.2%
8,Cc1ccc(-c2ccc(/C=C(\C#N)C(N)=S)o2)c([N+](=O)[O-])c1,-0.81%
9,COc1ccccc1N=Cc1c(O)c2ccccc2oc1=O,120% (active)
10,CN(C)CCCN(C(=O)c1ccc(S(=O)(=O)N2CCCc3ccccc32)cc1)c1nc2ccc(F)cc2s1,20.8%
11,CN(C)C(=O)CCc1ccc2c3c([nH]c2c1)[C@]1(C)[C@@H](C(=O)N2CCCCC2)C[C@H](CC(=O)NCCC2=CCCCC2)C(=O)N1CC3,-0.99%
12,CCOC(=O)N1CCN(C(=O)Cn2cnc3ccccc3c2=O)CC1,-3.17%
13,COc1ccc(C2CC(=O)Nc3sc(=N)c4c(N)c(C#N)c(N)nc4c32)cc1OC (stereo not drawn),2.45%
14,NC(=O)Nc1ccc(C(=O)OCC(=O)NC2CCCc3ccccc32)cc1 (stereo not drawn),-2.79%
15,Cc1c(C(=O)Nc2ccccn2)oc2ccc(Br)cc12,0.16%
16,c1ccc(-c2ccnc3nc(-n4cccc4)nn23)cc1,0.42%
17,Cc1ccc(C)c(N2CCN(C(=O)CCCCCn3c(=S)[nH]c4ccc(N5CCOCC5)cc4c3=O)CC2)c1,-5.18%
18,CCOC(=O)COn1c(=O)c(-c2ccc(OCC)cc2)[n+]([O-])c2ccccc21,0.06%
